According to ChEMBL document CHEMBL1155641, “Cytotoxic cembrenolides and steroids from the formosan soft coral Sarcophyton crassocaule” (2000):
In brackets after ≈: the same amount, converted by molar mass.

What was measured:
Type in all cases: functional
Details in all cases: read-out: ED50 (the source's name)
[1] = test system: P388; assay: Cytotoxicity against mouse P388 cells
Method in brief: (§1)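 Human KB epidermoid carcinoma and mouse P-388 lymphocytic leukemia cells came from an academic laboratory (University of Illinois at Chicago). Cytotoxicity assay run per a previously described procedure.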

[2] = test system: HT-29; assay: Cytotoxicity against human HT29 cells
Method in brief: (§2)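 Human A549 lung adenocarcinoma and HT-29 colon adenocarcinoma cell lines from the American Type Culture Collection. Cytotoxicity assay run per a previously described procedure.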

[3] = test system: KB; assay: Cytotoxicity against human KB cells; method in brief: as §1
[4] = test system: A549; assay: Cytotoxicity against human A549 cells; method in brief: as §2

| Structure (SMILES) | EC50 [1] [µg/mL] | EC50 [2] [µg/mL] | EC50 [3] [µg/mL] | EC50 [4] [µg/mL] |
| --- | --- | --- | --- | --- |
| CC(C)[C@@H](C)CC[C@@H](C)[C@H]1CC[C@H]2[C@@H]3C[C@@H](O)[C@@]4(O)C[C@@H](O)CC[C@]4(C)[C@H]3CC[C@]12C | 0.14 (≈ 0.322 µM) | 8.35 (≈ 19.2 µM) | 5.38 (≈ 12.4 µM) | 6.26 (≈ 14.4 µM) |
| C=C1C(=O)O[C@H]2[C@H]1C[C@@H]1O[C@@]1(C)CC/C=C(\C)CC/C=C(\C)[C@@H]2OC(C)=O | 0.38 (≈ 1.01 µM) | 5.67 (≈ 15.1 µM) | 7.39 (≈ 19.7 µM) | 4.66 (≈ 12.4 µM) |
| CC(=O)OC(C)(C)[C@H](C)CC[C@@H](C)[C@H]1CC[C@H]2[C@@H]3C[C@@H](O)[C@@]4(O)C[C@@H](O)CC[C@]4(C)[C@H]3CC[C@]12C | 3.96 (≈ 8.04 µM) | 4.32 (≈ 8.77 µM) | 26.8 (≈ 54.5 µM) | 22.4 (≈ 45.5 µM) |
| C=C1C(=O)O[C@@H]2C/C(C)=C/CC/C(C)=C/CC[C@]3(C)O[C@H]3C[C@@H]12 [SARCOCRASSOLIDE] | 0.16 (≈ 0.506 µM) | 7.55 (≈ 23.9 µM) | 9.15 (≈ 28.9 µM) | 8.31 (≈ 26.3 µM) |
| C=C1C(=O)O[C@H]2/C=C(\C)CC[C@H](OC(C)=O)[C@@]3(C)CC[C@H](OO3)/C(C)=C\C[C@@H]12 [DENTICULATOLIDE] | 0.15 (≈ 0.384 µM) | 5.78 (≈ 14.8 µM) | 6.29 (≈ 16.1 µM) | 6.46 (≈ 16.5 µM) |
